Results from ChEMBL document CHEMBL3774346, “Rational design, synthesis and biological evaluation of 1,3,4-oxadiazole pyrimidine derivatives as novel pyruvate dehydrogenase complex E1 inhibitors” (Bioorg Med Chem, 2016).

Key:
[1] = Inhibition of Escherichia coli PDHc-E1 expressed in Escherichia coli TB1 using sodium pyruvate as substrate and ThDP after 3 mins by 2,6-DCPIP based microplate reader method
Procedure, shortened: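 The enzyme (7.1 µM) was preincubated 3 min at 37 °C with varied inhibitor in 50 mM K3PO4 pH 7.2, 2.0 mM pyruvate and 0.8 mM 2,6-DCPIP. ThDP (0–200 µM) started the reaction, read as A600 decrease. IC50 came from a Hill fit of initial rates.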

[2] = Antibacterial activity against Synechocystis sp. PCC 6803; assay type: functional
[3] = Antibacterial activity against Synechocystis sp. PCC 6803 at 10 uM; assay type: functional
Alternaria solani = experiment: Antifungal activity against Alternaria solani at 100 ug/ml; assay type: functional
Rhizoctonia solani = experiment: Antifungal activity against Rhizoctonia solani at 100 ug/ml; assay type: functional
Botrytis cinerea = experiment: Antifungal activity against Botrytis cinerea at 100 ug/ml; assay type: functional
[4] = test system: Colletotrichum orbiculare; experiment: Antifungal activity against Colletotrichum orbiculare at 100 ug/ml; assay type: functional
Escherichia coli [5] = experiment: Inhibition of Escherichia coli PDHc-E1 expressed in Escherichia coli TB1 at 100 uM using sodium pyruvate as substrate after 3 mins by 2,6-DCPIP based microplate reader method
[6] = target: T1, Pyruvate dehydrogenase E1 component subunit alpha, somatic form, mitochondrial (Sus scrofa) (UniProt P29804); experiment: Inhibition of pig heart PDHc-E1 using sodium pyruvate as substrate at 100 uM after 3 mins by 2,6-DCPIP based microplate reader method
T1 sequence (whole entry): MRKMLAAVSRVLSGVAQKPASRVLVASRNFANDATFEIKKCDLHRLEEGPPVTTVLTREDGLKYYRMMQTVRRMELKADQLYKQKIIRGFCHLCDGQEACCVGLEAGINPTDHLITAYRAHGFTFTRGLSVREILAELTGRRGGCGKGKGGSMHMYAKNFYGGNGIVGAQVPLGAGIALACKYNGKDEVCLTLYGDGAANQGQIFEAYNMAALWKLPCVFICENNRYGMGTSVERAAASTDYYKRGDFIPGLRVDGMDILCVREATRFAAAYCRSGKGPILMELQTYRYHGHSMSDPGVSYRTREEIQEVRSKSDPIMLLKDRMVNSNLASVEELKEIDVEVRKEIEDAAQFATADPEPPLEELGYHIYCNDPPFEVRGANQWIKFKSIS

[7] = Inhibition of Escherichia coli PDHc-E1 E571A mutant expressed in Escherichia coli TB1 using sodium pyruvate as substrate and ThDP after 3 mins by 2,6-DCPIP based microplate reader method
Procedure, shortened: (§1)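 Point mutants were made by PCR mutagenesis on a pMAL-c2x-PDHc-E1 template, DpnI-digested and passed through DH5α. […] Assays used 7.1 µM enzyme, 50 mM K3PO4 pH 7.2, 2.0 mM pyruvate and 0.8 mM DCPIP, with 3 min preincubation at 37 °C and ThDP (0–200 µM) start. A600 was read and IC50 taken by Hill fit.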

[8] = Inhibition of Escherichia coli PDHc-E1 V192A mutant expressed in Escherichia coli TB1 using sodium pyruvate as substrate and ThDP after 3 mins by 2,6-DCPIP based microplate reader method; procedure, shortened: as §1
[9] = Inhibition of Escherichia coli PDHc-E1 M194A mutant expressed in Escherichia coli TB1 using sodium pyruvate as substrate and ThDP after 3 mins by 2,6-DCPIP based microplate reader method; procedure, shortened: as §1
[10] = Inhibition of Escherichia coli PDHc-E1 F602A mutant expressed in Escherichia coli TB1 using sodium pyruvate as substrate and ThDP after 3 mins by 2,6-DCPIP based microplate reader method; procedure, shortened: as §1
[11] = Inhibition of Escherichia coli PDHc-E1 E522A mutant expressed in Escherichia coli TB1 using sodium pyruvate as substrate and ThDP after 3 mins by 2,6-DCPIP based microplate reader method; procedure, shortened: as §1
[12] = Inhibition of Escherichia coli TB1 PDHc-E1 H106A mutant expressed in Escherichia coli TB1 using sodium pyruvate as substrate and ThDP after 3 mins by 2,6-DCPIP based microplate reader method; procedure, shortened: as §1
[13] = Inhibition of Escherichia coli TB1 PDHc-E1 K392A mutant expressed in Escherichia coli TB1 using sodium pyruvate as substrate and ThDP after 3 mins by 2,6-DCPIP based microplate reader method; procedure, shortened: as §1
Escherichia coli [14] = experiment: Selectivity index, ratio of IC50 for Escherichia coli PDHc-E1 K392A mutant to IC50 for Escherichia coli WT PDHc-E1
Escherichia coli [15] = experiment: Selectivity index, ratio of IC50 for Escherichia coli PDHc-E1 H106A mutant to IC50 for Escherichia coli WT PDHc-E1

Cc1ncc(Cn2cc(CSc3nnc(-c4sc(N)nc4C)o3)nn2)c(N)n1
IC50 [1]: 4.36 µM
EC50 [2]: 1.63 µM
inhibition at 10 µM [3]: 90%
inhibition at 100 µg/mL (Alternaria solani): 56%
inhibition at 100 µg/mL (Rhizoctonia solani): 11%
inhibition at 100 µg/mL (Botrytis cinerea): 31%
inhibition at 100 µg/mL [4]: 24%
inhibition (Escherichia coli [5]): 100%
inhibition [6]: 27.1%

Cc1ncc(Cn2cc(CSc3nnc(-c4sc(N)nc4C(F)(F)F)o3)nn2)c(N)n1
IC50 [1]: 3.94 µM
EC50 [2]: 1.61 µM
inhibition at 10 µM [3]: 90%
inhibition at 100 µg/mL (Alternaria solani): 53%
inhibition at 100 µg/mL (Rhizoctonia solani): 11%
inhibition at 100 µg/mL (Botrytis cinerea): 60%
inhibition at 100 µg/mL [4]: 25%
inhibition (Escherichia coli [5]): 100%
inhibition [6]: 28.3%

Cc1ncc(Cn2cc(CSc3nnc(-c4sc(N)nc4C(F)(F)F)n3N)nn2)c(N)n1
IC50 [1]: 5.03 µM
EC50 [2]: 3.24 µM
inhibition at 10 µM [3]: 90%
inhibition at 100 µg/mL (Alternaria solani): 21%
inhibition at 100 µg/mL (Rhizoctonia solani): 11%
inhibition at 100 µg/mL (Botrytis cinerea): 20%
inhibition at 100 µg/mL [4]: 35%

CNc1nc(C(F)(F)F)c(-c2nnc(SCc3cn(Cc4cnc(C)nc4N)nn3)o2)s1
IC50 [1]: 0.97 µM
EC50 [2]: 0.83 µM
inhibition at 10 µM [3]: 90%
inhibition at 100 µg/mL (Alternaria solani): 41%
inhibition at 100 µg/mL (Rhizoctonia solani): 14%
inhibition at 100 µg/mL (Botrytis cinerea): 50%
inhibition at 100 µg/mL [4]: 36%
inhibition (Escherichia coli [5]): 100%
inhibition [6]: 26.1%
IC50 [7]: 5.02 µM
IC50 [8]: 33.2 µM
IC50 [9]: 19.1 µM
IC50 [10]: 5.08 µM
IC50 [11]: 10.8 µM
IC50 [12]: 11.6 µM
IC50 [13]: 20.4 µM
Ratio IC50 (Escherichia coli [14]): 20
Ratio IC50 (Escherichia coli [15]): 11

Cc1ncc(Cn2cc(CSc3nnc(-c4ccc([N+](=O)[O-])cc4Cl)o3)nn2)c(N)n1
IC50 [1]: 12.8 µM
EC50 [2]: 6.37 µM
inhibition at 100 µg/mL (Alternaria solani): 35%
inhibition at 100 µg/mL (Rhizoctonia solani): 46%
inhibition at 100 µg/mL (Botrytis cinerea): 54%
inhibition at 100 µg/mL [4]: 38%

Cc1ncc(Cn2cc(CSc3nnc(-c4ccccc4)o3)nn2)c(N)n1
IC50 [1]: 7.87 µM
EC50 [2]: 5.15 µM
inhibition at 10 µM [3]: 90%
inhibition at 100 µg/mL (Alternaria solani): 47%
inhibition at 100 µg/mL (Rhizoctonia solani): 30%
inhibition at 100 µg/mL (Botrytis cinerea): 60%
inhibition at 100 µg/mL [4]: 40%

CNc1nc(C)c(-c2nnc(SCc3cn(Cc4cnc(C)nc4N)nn3)o2)s1
IC50 [1]: 6.62 µM
EC50 [2]: 1.51 µM
inhibition at 10 µM [3]: 90%
inhibition at 100 µg/mL (Alternaria solani): 44%
inhibition at 100 µg/mL (Rhizoctonia solani): 11%
inhibition at 100 µg/mL (Botrytis cinerea): 31%
inhibition at 100 µg/mL [4]: 26%
inhibition (Escherichia coli [5]): 100%
inhibition [6]: 15.6%

Cc1ncc(Cn2cc(CSc3nnc(-c4sc(N)nc4C)n3N)nn2)c(N)n1
IC50 [1]: 7.02 µM
EC50 [2]: 2.3 µM
inhibition at 10 µM [3]: 90%
inhibition at 100 µg/mL (Alternaria solani): 29%
inhibition at 100 µg/mL (Rhizoctonia solani): 16%
inhibition at 100 µg/mL (Botrytis cinerea): 16%
inhibition at 100 µg/mL [4]: 26%

CNc1nc(C(F)(F)F)c(-c2nnc(SCc3cn(Cc4cnc(C)nc4N)nn3)n2N)s1
IC50 [1]: 15.7 µM
EC50 [2]: 9.86 µM
inhibition at 100 µg/mL (Alternaria solani): 21%
inhibition at 100 µg/mL (Rhizoctonia solani): 11%
inhibition at 100 µg/mL (Botrytis cinerea): 8%
inhibition at 100 µg/mL [4]: 28%

Cc1ncc(Cn2cc(COc3ccc([N+](=O)[O-])cc3)nn2)c(N)n1
IC50 [1]: 8.8 µM
EC50 [2]: > 50 µM
inhibition at 10 µM [3]: < 30%

Cc1ncc(Cn2cc(CSc3nnc(-c4ccc(C(F)(F)F)cc4)o3)nn2)c(N)n1
IC50 [1]: 15.9 µM
EC50 [2]: 5.35 µM
inhibition at 10 µM [3]: 90%
inhibition at 100 µg/mL (Alternaria solani): 35%
inhibition at 100 µg/mL (Rhizoctonia solani): 0%
inhibition at 100 µg/mL (Botrytis cinerea): 45%
inhibition at 100 µg/mL [4]: 45%

Cc1ncc(Cn2cc(CSc3nnc(-c4cccc([N+](=O)[O-])c4)o3)nn2)c(N)n1
IC50 [1]: 10.4 µM
EC50 [2]: 5.14 µM
inhibition at 10 µM [3]: 90%
inhibition at 100 µg/mL (Alternaria solani): 48%
inhibition at 100 µg/mL (Rhizoctonia solani): 60%
inhibition at 100 µg/mL (Botrytis cinerea): 59%
inhibition at 100 µg/mL [4]: 40%

Cc1ncc(Cn2cc(CSc3nnc(-c4ccc([N+](=O)[O-])cc4)o3)nn2)c(N)n1
IC50 [1]: 7.59 µM
EC50 [2]: 9.04 µM
inhibition at 100 µg/mL (Alternaria solani): 60%
inhibition at 100 µg/mL (Rhizoctonia solani): 55%
inhibition at 100 µg/mL (Botrytis cinerea): 45%
inhibition at 100 µg/mL [4]: 35%

Cc1ncc(Cn2cc(CSc3nnc(-c4ccccc4[N+](=O)[O-])o3)nn2)c(N)n1
IC50 [1]: 9.84 µM
EC50 [2]: 4.76 µM
inhibition at 10 µM [3]: 90%
inhibition at 100 µg/mL (Alternaria solani): 58%
inhibition at 100 µg/mL (Rhizoctonia solani): 40%
inhibition at 100 µg/mL (Botrytis cinerea): 54%
inhibition at 100 µg/mL [4]: 48%

Cc1ncc(Cn2cc(CSc3nnc(-c4ccc(Cl)cc4)o3)nn2)c(N)n1
IC50 [1]: 7.08 µM
EC50 [2]: 5.25 µM
inhibition at 10 µM [3]: 90%
inhibition at 100 µg/mL (Alternaria solani): 60%
inhibition at 100 µg/mL (Rhizoctonia solani): 46%
inhibition at 100 µg/mL (Botrytis cinerea): 45%
inhibition at 100 µg/mL [4]: 52%

Cc1ncc(Cn2cc(COc3ccccc3[N+](=O)[O-])nn2)c(N)n1
IC50 [1]: 36.3 µM
EC50 [2]: > 50 µM
inhibition at 10 µM [3]: < 30%

Cc1ncc(Cn2cc(CSc3nnc(-c4ccccc4F)o3)nn2)c(N)n1
IC50 [1]: 19.2 µM
EC50 [2]: 8.05 µM
inhibition at 100 µg/mL (Alternaria solani): 40%
inhibition at 100 µg/mL (Rhizoctonia solani): 0%
inhibition at 100 µg/mL (Botrytis cinerea): 28%
inhibition at 100 µg/mL [4]: 32%

CNc1nc(C)c(-c2nnc(SCc3cn(Cc4cnc(C)nc4N)nn3)n2N)s1
IC50 [1]: 11.1 µM
EC50 [2]: 2.99 µM
inhibition at 10 µM [3]: 90%
inhibition at 100 µg/mL (Alternaria solani): 25%
inhibition at 100 µg/mL (Rhizoctonia solani): 17%
inhibition at 100 µg/mL (Botrytis cinerea): 11%
inhibition at 100 µg/mL [4]: 16%

Cc1ncc(Cn2cc(CSc3nnc(-c4ccc(Cl)cc4Cl)o3)nn2)c(N)n1
IC50 [1]: 13.2 µM
EC50 [2]: 5.99 µM

Cc1ncc(Cn2cc(COc3ccccc3)nn2)c(N)n1
IC50 [1]: 55.1 µM
EC50 [2]: > 50 µM
inhibition at 10 µM [3]: < 30%

Cc1ncc(Cn2cc(CSc3nnc(-c4cc([N+](=O)[O-])cc([N+](=O)[O-])c4)o3)nn2)c(N)n1
IC50 [1]: 8.61 µM
EC50 [2]: 2.33 µM
inhibition at 10 µM [3]: 90%
inhibition at 100 µg/mL (Alternaria solani): 30%
inhibition at 100 µg/mL (Rhizoctonia solani): 30%
inhibition at 100 µg/mL (Botrytis cinerea): 41%
inhibition at 100 µg/mL [4]: 33%

Cc1ncc(Cn2cc(COc3ccc(Cl)cc3)nn2)c(N)n1
IC50 [1]: 26.4 µM
EC50 [2]: > 50 µM
inhibition at 10 µM [3]: < 30%

Cc1ncc(Cn2cc(CSc3nnc(-c4ccc(F)cc4)o3)nn2)c(N)n1
IC50 [1]: 9.11 µM
EC50 [2]: 5.34 µM
inhibition at 10 µM [3]: 90%
inhibition at 100 µg/mL (Alternaria solani): 44%
inhibition at 100 µg/mL (Rhizoctonia solani): 0%
inhibition at 100 µg/mL (Botrytis cinerea): 60%
inhibition at 100 µg/mL [4]: 32%

Cc1ncc(Cn2cc(CSc3nnc(-c4ccccc4Cl)o3)nn2)c(N)n1
IC50 [1]: 12.4 µM
EC50 [2]: 2.28 µM

Cc1ncc(Cn2cc(COc3ccc(Cl)cc3Cl)nn2)c(N)n1
IC50 [1]: 18.7 µM
EC50 [2]: > 50 µM
inhibition at 10 µM [3]: < 30%
